One assay concerns dengue virus type 2. Description: Antiviral activity against Dengue virus 2 infected in human Huh-7 cells assessed as inhibition of viral replication after 48 hrs by luciferase reporter gene assay. Conditions: Huh-7, 48 h. The assay is classed as functional, organism-based. Put shortly: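 Huh-7 cells seeded 5000/well, incubated overnight at 37 °C, then given compound (1.56–50 μM final, 2-fold series in DMEM with 10% FCS). Dengue 2 renilla luciferase reporter virus (MOI 10) added 4 h later. After 48 h at 37 °C, cells lysed and renilla luminescence read with coelenterazine. At least four wells per concentration, expressed relative to DMSO control. EC50 by nonlinear regression.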

The target of assay [1] is Prothrombin (Homo sapiens) (UniProt P00734). Description: Inhibition of thrombin (unknown origin) using Boc-Val-Pro-Arg-AMC as substrate at 25 uM after 10 mins by continuous fluorimetric assay. An outline of the steps:
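Thrombin (10 nM) preincubated 15 min with inhibitor (25 μM final) in 50 mM Tris-HCl pH 7.5, 150 mM NaCl, 0.05% Tween 20. Boc-Val-Pro-Arg-AMC then added to 50 μM (Km 16 μM). Fluorescence (ex 355 nm, em 460 nm) followed for 10 min as slope. Triplicate; percent inhibition versus no-inhibitor control.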

A further assay deals with Dengue virus. The experiment in a line: Inhibition of Dengue virus NS2B-NS3 protease expressed in Escherichia coli BL 21 (DE3) using Abz-Nle-Lys-Arg-Arg-Ser-3-(NO2)Tyr as substrate at 50 uM after 15 mins.
The next assay relates to West Nile virus. Description: Inhibition of West Nile virus NS2B-NS3 protease expressed in Escherichia coli BL 21 (DE3) using Abz-Gly-Leu-Lys-Arg-Gly-Gly-3-(NO2)Tyr as substrate at 50 uM after 15 mins.

The source made the active and inactive calls. The calls are words filed in the database; no cut-off is given here.

In ChEMBL document CHEMBL2440094, “Thiazolidinone-peptide hybrids as dengue virus protease inhibitors with antiviral activity in cell culture” (J Med Chem, 2013) one finds EC50 and inhibition data, which are given here for 27 compounds.

Regarding `CCCC[C@H](NC(=O)[C@H](CCCCN)NC(=O)[C@H](CCCNC(=N)N)NC(=O)c1cccc(/C=C2\SC(=S)NC2=O)c1)C(N)=O`, the EC50 in the assay with dengue virus type 2 was > 50 µM. The results for the inhibition (in assay [1]; in the assay on Dengue virus; in the assay on West Nile virus) were 17.6%, 75.2% and 34.6%, respectively.
In the case of `CCCC[C@H](NC(=O)[C@H](CCCCN)NC(=O)[C@H](CCCNC(=N)N)NC(=O)c1ccc(/C=C2\SC(=S)N(c3ccc(C)cc3)C2=O)cc1)C(N)=O`, the inhibition in assay [1] turned out to be 10.2%; in the assay with Dengue virus, 95%; in the assay with West Nile virus, 50.9%.
The like results for `O=C(O)c1ccc(/C=C2\SC(=O)N(Cc3ccccc3)C2=O)cc1` were, in that order, 12.2%, 30.7% and 22.1%.
The corresponding values for `CCCC[C@H](NC(=O)[C@H](CCCCN)NC(=O)[C@H](CCCCN)NC(=O)c1ccc(/C=C2\SC(=O)N(Cc3ccccc3)C2=O)cc1)C(N)=O` are 16.7%, 83% and 36.9%.
The like results for `CCCC[C@H](NC(=O)[C@H](CCCCN)NC(=O)[C@H](CCCNC(=N)N)NC(=O)c1ccc(/C=C2\SC(=S)N(C(C)C)C2=O)cc1)C(N)=O` were, in that order, 12%, 94.4% and 63.7%.
With `CCCC[C@H](NC(=O)[C@H](CCCNC(=N)N)NC(=O)[C@H](CCCNC(=N)N)NC(=O)c1ccc(/C=C2\SC(=O)N(Cc3ccccc3)C2=O)cc1)C(N)=O`, the values for the inhibition (in assay [1]; in the assay with Dengue virus; with West Nile virus) were 13.7%, 92.7% and 74%, respectively.
Consider `CCCC[C@H](NC(=O)[C@H](CCCCN)NC(=O)[C@H](CCCNC(=N)N)NC(=O)CN1C(=O)/C(=C/c2ccc(OC)c(OC)c2)SC1=S)C(N)=O`, for which the results for the inhibition (in assay [1]; with Dengue virus; with West Nile virus) were 13.8%, 46.5% and 30.2%, respectively.
The like results for `CCCC[C@H](NC(=O)[C@H](CCCCN)NC(=O)[C@H](CCCNC(=N)N)NC(=O)c1ccc(/C=C2\SC(=S)N(C3CC3)C2=O)cc1)C(N)=O` were, in that order, 6.3%, 94.6% and 46.4%.
As for `CCCC[C@H](NC(=O)[C@H](CCCCN)NC(=O)[C@H](CCCNC(=N)N)NC(=O)CC1SC(=S)N(Cc2ccc(OC)cc2)C1=O)C(N)=O` (some centres undefined), the EC50 in the assay with dengue virus type 2 came out at 30.3 µM. Besides, the inhibition was found to be 76.8% in assay [1] and 23% in the assay on Dengue virus. Also, the inhibition result in the assay with West Nile virus was “inactive”.
Consider `N=C(N)NCCC[C@H](NC(=O)c1ccc(/C=C2\SC(=O)N(Cc3ccccc3)C2=O)cc1)C(=O)N[C@@H](CCCCN)C(N)=O`, for which the inhibition result in assay [1] was “inactive”. The inhibition with Dengue virus is 83.1%; with West Nile virus, 76.2%.
The like results for `CCCC[C@H](NC(=O)[C@H](CCCCN)NC(=O)[C@H](CCCNC(=N)N)NC(=O)c1ccc(/C=C2\SC(=S)N(CCC)C2=O)cc1)C(N)=O` were, in that order, 11%, 94.2% and 52.7%.
Consider `CCCC[C@H](NC(=O)[C@H](CCCCN)NC(=O)[C@H](CCCNC(=N)N)NC(=O)c1ccc(/C=C2\SC(=O)N(CCO)C2=O)cc1)C(N)=O`, for which the EC50 in the assay on dengue virus type 2 was > 50 µM. In addition, the inhibition turned out to be 11.8% in assay [1], 95.9% in the assay on Dengue virus and 26.5% with West Nile virus.
For the compound `CCCC[C@H](NC(=O)[C@H](CCCCN)NC(=O)[C@H](CCCNC(=N)N)NC(=O)c1ccc(/C=C2\SC(=O)N(CCC)C2=O)cc1)C(N)=O`, in assay [1], the inhibition entry is “inactive”. Besides, the inhibition in the assay with Dengue virus was 94.5%; with West Nile virus, 33.6%.
The corresponding values for `CCCC[C@H](NC(=O)[C@H](CCCCN)NC(=O)[C@H](CCCNC(=N)N)NC(=O)c1ccc(/C=C2\NC(=S)N(c3ccccc3)C2=O)cc1)C(N)=O` are 18%, 85.2% and 44.1%.
The corresponding values for `CCCC[C@H](NC(=O)[C@H](CCCCN)NC(=O)[C@H](CCCNC(=N)N)NC(=O)c1ccc(/C=C2\SC(=S)N(c3ccc(F)cc3)C2=O)cc1)C(N)=O` are 6.5%, 89.7% and 35.5%.
With `C=CCN1C(=O)S/C(=C\c2ccc(C(=O)N[C@@H](CCCNC(=N)N)C(=O)N[C@@H](CCCCN)C(=O)N[C@@H](CCCC)C(N)=O)cc2)C1=O`, the values for the inhibition (in assay [1]; in the assay on Dengue virus; in the assay with West Nile virus) were 12.5%, 93.2% and 33.2%, respectively.
The corresponding values for `N=C(N)NCCC[C@H](NC(=O)c1ccc(/C=C2\SC(=O)N(Cc3ccccc3)C2=O)cc1)C(N)=O` are 13.2%, 32.4% and 16.9%.
The like results for `CCCC[C@H](NC(=O)[C@H](CCCCN)NC(=O)[C@H](CCCNC(=N)N)NC(=O)c1ccc(/C=C2\SC(=O)N(CC)C2=O)cc1)C(N)=O` were, in that order, 19%, 96.5% and 48.5%.
For `CCCC[C@H](NC(=O)[C@H](CCCCN)NC(=O)[C@H](CCCNC(=N)N)NC(=O)c1ccc(/C=C2\SC(=S)N(c3ccccc3)C2=O)cc1)C(N)=O`, the inhibition turned out to be 14.2% in assay [1], 90% with Dengue virus and 37.8% in the assay on West Nile virus.
The corresponding values for `CCCC[C@H](NC(=O)[C@H](CCCCN)NC(=O)[C@H](CCCNC(=N)N)NC(=O)c1ccc(/C=C2\SC(=S)N(CC3CCCO3)C2=O)cc1)C(N)=O` (some centres undefined) are 13.3%, 93.3% and 53.4%.
The corresponding values for `CCCC[C@H](NC(=O)c1ccc(/C=C2\SC(=O)N(Cc3ccccc3)C2=O)cc1)C(=O)N[C@@H](CCCCN)C(=O)N[C@@H](CCCNC(=N)N)C(N)=O` are 6.3%, 66.8% and 60.3%.
Consider `CCCC[C@H](NC(=O)[C@H](CCCCN)NC(=O)[C@H](CCCNC(=N)N)NC(=O)c1ccc(/C=C2\SC(=S)N(CC)C2=O)cc1)C(N)=O`, for which the inhibition in assay [1] was 13.6%; with Dengue virus it was 93.4%; in the assay with West Nile virus, 45.4%.
The corresponding values for `CCCC[C@H](NC(=O)[C@H](CCCC)NC(=O)[C@H](CCCNC(=N)N)NC(=O)c1ccc(/C=C2\SC(=O)N(Cc3ccccc3)C2=O)cc1)C(N)=O` are 8.3%, 81.4% and 88.3%.
The corresponding values for `CCCC[C@H](NC(=O)[C@H](CCCCN)NC(=O)[C@H](CCCNC(=N)N)NC(=O)c1ccc(/C=C2\SC(=O)N(C(C)C)C2=O)cc1)C(N)=O` are 10.6%, 95.8% and 30.9%.
Consider `CCCC[C@H](NC(=O)[C@H](CCCCN)NC(=O)[C@H](CCCNC(=N)N)NC(=O)c1ccc(/C=C2\SC(=S)N(CCOC(C)=O)C2=O)cc1)C(N)=O`, for which the inhibition in assay [1] worked out at 22.8%; in the assay on Dengue virus it was 89.3%; in the assay on West Nile virus, 22.4%.
The corresponding values for `CCCC[C@H](NC(=O)[C@H](CCCCN)NC(=O)[C@H](CCCNC(=N)N)NC(=O)c1ccc(/C=C2\NC(=S)N(Cc3ccccc3)C2=O)cc1)C(N)=O` are 11.4%, 83.5% and 29.2%.
On to `CCCC[C@H](NC(=O)[C@H](CCCNC(=N)N)NC(=O)[C@H](CCCCN)NC(=O)c1ccc(/C=C2\SC(=O)N(Cc3ccccc3)C2=O)cc1)C(N)=O`, for which the inhibition in assay [1] stood at 10.2%; with Dengue virus, 72.1%; in the assay with West Nile virus it was 60.9%.
